Assay results published in ChEMBL document CHEMBL1833958, “Anti-AIDS agents 87. New bio-isosteric dicamphanoyl-dihydropyranochromone (DCP) and dicamphanoyl-khellactone (DCK) analogues with potent anti-HIV activity” (Bioorg Med Chem Lett, 2011).

Columns and labels:
[1] = test system: Human immunodeficiency virus 1; assay: Antiviral activity against Human immunodeficiency virus 1 NL4-3 infected in human TZM-bl cells assessed as inhibition of viral replication after 48 hrs by luciferase reporter gene assay; assay type: functional, organism-based; details: Human immunodeficiency virus 1, NL4-3, TZM-bl
Method in brief: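 Single-round infection of TZM-bl cells with HIV-1 NL4-3 at 200 TCID50, mixed with test samples at eight four-fold serial dilutions in growth medium. After 48 h, medium is removed and luciferase reagent added. Luminescence is then read. EC50 is the concentration giving 50% reduction in RLU versus virus control wells, after background RLU subtraction.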

[2] = Therapeutic index, ratio of CC50 for human TZM-bl cells to EC50 for HIV1 NL4-3; assay type: cell-based; details: read-out: Ratio CC50/EC50
Method in brief: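 TI calculated as CC50 (uninfected TZM-bl growth inhibition) divided by EC50 (NL4-3 replication inhibition in TZM-bl luciferase reporter assay).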

[3] = Cytotoxicity against human TZM-bl cells assessed as inhibition of cell growth; assay type: cell-based
Method in brief: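 Uninfected TZM-bl cells exposed to test samples. CC50 is the concentration inhibiting cell growth by 50%.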

Structure (SMILES) | EC50 [1] | selectivity ratio [2] | CC50 [3]
Cc1cc(=O)oc2c3c(ccc12)SC(C)(C)[C@H](OC(=O)[C@@]12CC[C@@](C)(C(=O)O1)C2(C)C)[C@@H]3OC(=O)[C@@]12CC[C@@](C)(C(=O)O1)C2(C)C | 128 nM | > 238 | –
CCc1cc(=O)c2ccc3c(c2o1)[C@@H](OC(=O)C12CCC(C)(C(=O)O1)C2(C)C)[C@@H](OC(=O)C12CCC(C)(C(=O)O1)C2(C)C)[C@H](C)S3 (stereo partly drawn) | 38 nM | 48 | 1840 nM
Cc1cc(=O)oc2c3c(ccc12)SC(C)(C)[C@@H](OC(=O)[C@@]12CC[C@@](C)(C(=O)O1)C2(C)C)[C@H]3OC(=O)[C@@]12CC[C@@](C)(C(=O)O1)C2(C)C | 8590 nM | > 3.6 | > 30600 nM
CCc1cc(=O)c2ccc3c(c2o1)[C@@H](OC(=O)C12CCC(C)(C(=O)O1)C2(C)C)[C@@H](OC(=O)C12CCC(C)(C(=O)O1)C2(C)C)[C@H](C)O3 (stereo partly drawn) | 30 nM | 153 | 4550 nM
CCc1cc(=O)c2ccc3c(c2o1)[C@@H](OC(=O)C12CCC(C)(C(=O)O1)C2(C)C)[C@@H](OC(=O)C12CCC(C)(C(=O)O1)C2(C)C)C(C)(C)S3 (stereo partly drawn) | 54 nM | 100 | 5400 nM
CCc1cc(=O)c2ccc3c(c2o1)[C@H](OC(=O)C12CCC(C)(C(=O)O1)C2(C)C)[C@H](OC(=O)C12CCC(C)(C(=O)O1)C2(C)C)[C@@H](C)S3 (stereo partly drawn) | 184 nM | 20.8 | 3830 nM
CCc1cc(=O)c2ccc3c(c2o1)[C@@H](OC(=O)C12CCC(C)(C(=O)O1)C2(C)C)[C@@H](OC(=O)C12CCC(C)(C(=O)O1)C2(C)C)C(C)(C)O3 (stereo partly drawn) | – | 119 | –
